# An excerpt weighted towards active compounds, which were near 3.9% of everything screened.
# NF-kB expr up – NF-kB expression increase, human neuronal cells; NF-kB reporter expression; stronger effect = higher value; fold change at 12.5 µM; hit rate 1.6% among 190,000; AID 1239; in the data active means fold change above about 3.3
# APP 5'UTR act – APP 5'UTR luciferase reporter activation | SH-SY5Y APP 5'UTR luciferase reporter, luminescence; zero percent = DMSO vehicle wells | activation, % at 2 µM | hit rate 1% among 190,000 | AID 1276;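 active means activation above a set limit, based on mean plus 3 SD of controls, cut at about 140% in these data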
# Rad51 HR inh – Rad51 (human) homologous recombination inhibition; Q06609; hRad51 DNA strand exchange, fluorescence dequenching; inhibition, % at 10 µM; hit rate 0.085% among 200,000; AID 1385;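 active means inhibition above 40% at the single screening dose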;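 further: 0% = DMSO control wells and 100% = blanks with heterologous ssDNA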
# Target sequence (Q06609 whole entry, looked up): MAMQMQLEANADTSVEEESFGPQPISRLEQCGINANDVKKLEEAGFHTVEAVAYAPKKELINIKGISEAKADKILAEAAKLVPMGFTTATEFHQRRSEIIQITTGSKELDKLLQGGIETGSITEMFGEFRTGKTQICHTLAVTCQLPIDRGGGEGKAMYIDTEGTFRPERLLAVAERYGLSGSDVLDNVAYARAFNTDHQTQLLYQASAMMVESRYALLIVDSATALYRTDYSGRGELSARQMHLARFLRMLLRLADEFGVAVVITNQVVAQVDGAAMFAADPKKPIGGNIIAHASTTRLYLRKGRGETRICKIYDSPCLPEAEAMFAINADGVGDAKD
#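 Test system – preformed human Rad51 ssDNA filaments · Reagent – Donor/quencher-labelled 47-bp dsDNA substrate · Incubation – 37 °C 15-min filament assembly, 30-min compound preincubation, 15-min exchange · Signal – FRET fluorescence dequenching, excitation 485 nm, emission 520 nm · Read-out – percent inhibition from fluorescence, normalised to plate control and blank means · Benchmarks – plate control and blank wells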
# FLuc inhib CS – counter-screen for luciferase assay inhibitors: firefly luciferase inhibition | ATPLite firefly luciferase biochemical luminescence, 10 min | inhibition, % at 10 µM | hit rate 1.5% among 200,000;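 active means inhibition above about 50% when tested at 10 µM, limit read from the data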
# STAT1 activator – STAT1 signaling activation | NIH 3T3 STAT1-luciferase reporter, IFN-gamma, luminescence; 100% = IFN-gamma alone, no compound | activation (% of control), % at 5.5 µM | hit rate 2.6% among 200,000;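 active means activation above the screen-wide mean activation plus 3 SD, cut at about 130% in these data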;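 further: raw ratio to IFN-gamma control signal so 100% means no change and 0% no light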
# FLuc act counter – affects firefly luciferase, flagging false hits in luciferase stimulation screens; ATPlite luciferase biochemical, luminescence, 10 min; 0 = ATP-free wells, 1 = DMSO control; activation factor at 10 µM; 200,000 tested, under 10 active; AID 1027;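 active means luciferase activation factor, scaled between plate controls, of at least 2 with compound at 10 µM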
#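 test system = cell-free luciferase reagent | medium = PBS as buffer for the ATP substrate | dosing = test compounds dosed from 2 mM stocks in 100% DMSO | incubation = 10 min at ambient temperature | detection = luminescence measurement of luciferase light output | benchmarks = low control with PBS replacing ATP, high control enzyme plus ATP without compound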
# * marks the source's active call; other numbers are inactive results; nt = no result given.
SMILES,NF-kB expr up,APP 5'UTR act,Rad51 HR inh,FLuc inhib CS,STAT1 activator,FLuc act counter
CC(=O)c1ccc(NC(=S)N2CCCCCC2)cc1,1.5,30,-28,9,114,0.9
COc1ccc(C(=O)OCC(=O)N2CCCC2=O)c(OC)c1,1.1,3,12,11,139*,0.9
Cc1ccc(Nc2c([N+](=O)[O-])ccc3c2=NC2(CCCCC2)N=3)cc1,1.3,12,nt,2,102,1
COc1ccc(NC(=O)c2cc(-c3ccco3)on2)cc1,1.3,-5,-10,5,149*,1
CN(C)c1ncccc1-c1nc2ccccc2s1,1,7,-18,-3,99,1
COc1ccc(N=Nc2[nH]c3ccc(C)cc3c2O)cc1,1.2,19,4,-3,114,1
Cc1ccc(Nc2nc3ccccc3o2)cc1F,2.6,136*,-1,14,133*,0.9
CC(C)(C)c1ccc(-c2conc2N)cc1,5*,70,5,61*,118,0.4
Cc1ccccc1C(C(=O)NC1CCCCC1)N(C(=O)CNC(=O)c1ccco1)c1cccnc1 (stereo not drawn),1.1,9,9,-4,110,1
COc1ccc(C(=O)O/N=C(/C)c2cccs2)cc1,1.2,4,6,96*,120,0
O=C(OCc1ccccc1)c1ccc2c(c1)-c1ccccc1C2=O,2.5,4,1,1,123,1
COc1nc(-c2ccc(C)cc2)ccc1-c1noc(-c2ccco2)n1,1.3,13,5,-5,115,1.1
Nc1cc(Cl)nnc1Cl,nt,nt,3,nt,nt,nt
Cc1nc2scc(-c3cccs3)c2c(=O)n1CC(=O)O,1,nt,115*,5,94,1
CCOC(=O)C(C(=O)OCC)N(C#N)c1nc(N(C)C)nc(N(C)C)n1,1.3,0,12,-7,92,1.1
CC(C)CC(=O)Nc1nc2ccc(S(C)(=O)=O)cc2s1,0.98,-5,-5,-2,119,1
O=C(O)/C=C/C(=O)Nc1ccccc1C(=O)Nc1ccccc1,1.5,3,2,-5,107,1.1
O=C(CSc1nc2cc(Cl)ccc2o1)c1cccs1,1.7,24,-1,-5,117,1
CCC(C)[C@H](NC(=O)NCc1ccco1)C(=O)OC (stereo partly drawn),nt,nt,10,nt,nt,nt
CCN(CC)S(=O)(=O)c1ccc(C(=O)NCCc2ccccn2)cc1,1.1,31,5,-2,110,1
O=C(CC(Nc1ccc(Cl)cc1)C(=O)O)c1ccccc1 (stereo not drawn),2.4,209*,-8,69*,147*,0.3
Cc1ccc([N+](=O)[O-])cc1NC(=O)Nc1cccc(F)c1,nt,nt,14,nt,nt,nt
Cc1ccc(Cc2nc(-c3ccccn3)no2)cc1,2.5,117,-6,27,127,0.7
Cc1cccc(/C=C2\CCC(=C3SCCCS3)C2=O)c1,2.4,172*,-6,93*,90,0.1
O=C(Cc1cn2ccsc2n1)Nc1nc2c(s1)CCCC2,1.3,-3,0,2,104,1
SMILES,NF-kB expr up,APP 5'UTR act,Rad51 HR inh,FLuc inhib CS,STAT1 activator,FLuc act counter
CCOC(=O)/C=C/C(=O)N1CCc2ccccc21,1.1,-2,-3,19,97,0.8
Cc1cccc2nc(CSc3nnc4ccccn34)cn12,2.7,94,-1,-6,137*,1.1
CCc1ccc(C(=O)COC(=O)c2cccs2)cc1,1.8,156*,nt,87*,115,0.1
N/C(=N\OC(=O)c1ccc(=O)n(Cc2ccccc2)c1)c1ccccn1,1.5,2,3,-5,110,1
Cn1c(/C=N/c2nc3ccccc3[nH]2)nc2ccccc21,1.1,22,5,-2,108,1
Cc1cc(C(=O)COC(=O)c2n[nH]c3ccccc23)c(C)n1CC1CCCO1 (stereo not drawn),1,168*,0,92*,99,0.1
CN1CCN(Cc2cc(Cl)c3cccnc3c2OC(=O)c2cccs2)CC1,13*,-4,4,-8,91,1.1
CCC(=O)Nc1nc2ccc(S(C)(=O)=O)cc2s1,1.6,-10,-7,-4,131*,1
CC(=O)OCc1nc2ccccc2s1,1.3,17,-5,14,135*,0.9
CNC(=O)c1sc(-c2ccc(Cl)cc2)nc1C,2.1,nt,4,2,142*,1
CN1CCN(c2cc(C(F)(F)F)nc3ccc(F)cc23)CC1,nt,nt,-16,nt,nt,nt
Cc1nc(-c2ccc(NC(=O)C3CCCCC3)cc2)cs1,3.5*,167*,6,43,138*,0.6
O=[N+]([O-])c1cccc2ccc(/C=C/c3ccc(F)cc3)nc12,1.7,39,5,2,133*,1
Cc1cccc(NC(=O)Nc2ccc([N+](=O)[O-])cc2)n1,1.1,15,-2,-3,134*,1
COc1ccc(C(=O)NC=C2C(=O)OC(C)(C)OC2=O)cc1,1.2,-1,-1,-5,103,1.1
Cc1ccc(N=Cc2nc(-c3ccco3)oc2O)cc1,3.5*,75,-5,36,141*,0.6
CC1=NN(c2ccc([N+](=O)[O-])cc2)C(=O)/C1=C\N(C)C,1.2,-8,24,52*,103,0.5
O=[N+]([O-])c1cccc(-c2nnc(-c3ccc4c(c3)OCO4)o2)c1,2.3,87,1,21,141*,0.8
CCOC(=O)CNC(=O)CSc1ncnc2c1nnn2-c1ccc(F)cc1,1.7,-5,-3,9,97,0.9
O=C(Nc1ccccc1)c1ccc(NCCc2ccccc2)c([N+](=O)[O-])c1,1.4,37,-320,-5,98,1.1
Cc1ccc(C(=O)NC2=NCCS2)cc1,nt,nt,-5,nt,nt,nt
O=C(NCc1cccnc1)NC1(C(F)(F)F)Oc2ccccc2O1,3.5*,-15,-7,-7,103,1.1
O=C(Nc1ccon1)c1cc2c(s1)CCCC2,5.6*,164*,-2,70*,133*,0.3
C=C(CO)C1Cc2cc(C(C)=O)ccc2O1 (stereo not drawn),nt,nt,6,nt,nt,nt
Nc1ccc(-c2cnc(-c3ccc(N)cc3)nc2)cc1,4.8*,126,4,74*,137*,0.3
CCCCn1nnnc1SCC(=O)c1ccc(C)c(C)c1,1.5,10,3,1,113,1
CCOc1ccc(CNC(=O)CCS(=O)(=O)Cc2cccc(Cl)c2)cc1OC,1.2,13,41*,-10,92,1.1
CCCCCc1ccc(-c2ccc(/C=C/C(N)=O)cc2)nc1,1.3,11,5,15,105,0.9
COc1cccc(-c2cc(C(F)(F)F)n3nc(N)nc3n2)c1,1.2,-10,-1,-8,99,1.1
COc1ccccc1NC(=O)CSc1nnc(C2CCCCC2)n1-c1ccccc1,nt,nt,-1,nt,nt,nt

# Bioassay records from PubChem.
